Active and inactive are the calls of the source. No cut-off for these calls is given here.
Experiments:
[1] = target: Cannabinoid receptor 1 (Homo sapiens, UniProt P21554); assay: biochemical; type: cell-based, HEK293
[2] = target: Cannabinoid receptor 2 (Homo sapiens, UniProt P34972); assay: Displacement of [3H]CP-55,940 from recombinant human CB2 receptor transfected in HEK cells; type: cell-based, HEK293
Outline: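 Competition binding used membranes from HEK cells transfected with hCB1 or hCB2. Data are means of at least three experiments in duplicate. The selectivity index is Ki(CB2)/Ki(CB1).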

[3] = Cmax in Wistar rat plasma at 10 mg/kg, ip; type: ADME, organism-based; parameters: dose 10 mg/kg, route intraperitoneal
Outline: (§1)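 Rats (n = 18) were dosed at 10 mg/kg i.p. in 2% Tween 80/98% saline (1 mL/kg). Plasma and brain were sampled at 30, 60, 120, 240 and 480 min and 24 h, then stored at −80 °C. Samples were extracted with internal standard and quantified by LC-MS/MS against calibration curves. Non-compartmental analysis was used, and brain penetration was taken as the AUC ratio. Values are means of three rats.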

[4] = Tmax in Wistar rat plasma at 10 mg/kg, ip; type: ADME, organism-based; parameters: dose 10 mg/kg, route intraperitoneal
Outline: as §1

[5] = Half life in Wistar rat plasma at 10 mg/kg, ip; type: ADME, organism-based; parameters: dose 10 mg/kg, route intraperitoneal
Outline: as §1

[6] = Mean residence time in Wistar rat plasma at 10 mg/kg, ip; type: ADME, organism-based; parameters: dose 10 mg/kg, route intraperitoneal
Outline: as §1

[7] = AUC (last) in Wistar rat plasma at 10 mg/kg, ip; type: ADME, organism-based; parameters: dose 10 mg/kg, route intraperitoneal, time 0 - last
Outline: as §1

[8] = Cmax in Wistar rat brain at 10 mg/kg, ip; type: ADME, organism-based; parameters: dose 10 mg/kg, route intraperitoneal
Outline: as §1

[9] = Tmax in Wistar rat brain at 10 mg/kg, ip; type: ADME, organism-based; parameters: dose 10 mg/kg, route intraperitoneal
Outline: as §1

[10] = Half life in Wistar rat brain at 10 mg/kg, ip; type: ADME, organism-based; parameters: dose 10 mg/kg, route intraperitoneal
Outline: as §1

[11] = Mean residence time in Wistar rat brain at 10 mg/kg, ip; type: ADME, organism-based; parameters: dose 10 mg/kg, route intraperitoneal
Outline: as §1

[12] = AUC in Wistar rat brain at 10 mg/kg, ip; type: ADME, organism-based; parameters: dose 10 mg/kg, route intraperitoneal
Outline: as §1

[13] = test system: Brain; assay: Drug level in Wistar rat brain at 10 mg/kg, ip; type: ADME, organism-based; parameters: dose 10 mg/kg, route intraperitoneal; conditions: in vivo
Outline: as §1

[14] = test system: Rattus norvegicus; assay: Antiobesity activity in diet-induced obese Wistar rat assessed as reduction in food intake at 1 mg/kg, ip measured after 1 to 6 hrs relative to vehicle-treated control; type: functional; parameters: scale not given: the % may be the effect or the level left; conditions: route intraperitoneal
Outline: (§2)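 Adult male Wistar rats (~500 g) were individually housed on an inverted 12:12 h cycle with free access to chow and water. Groups of 7–8, matched for body weight and 3-day food intake, received vehicle or compound i.p. (saline with a few drops of Tween 80, 3 mL/kg) 30 min before lights off. Food and water were weighed at 1–6 h and 24 h. Analysis was by ANOVA and Mann-Whitney.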

[15] = test system: Rattus norvegicus; assay: Antiobesity activity in diet-induced obese Wistar rat assessed as reduction in food intake at 10 mg/kg, ip measured after 1 to 6 hrs relative to vehicle-treated control; type: functional; parameters: scale not given: the % may be the effect or the level left; conditions: route intraperitoneal
Outline: as §2

[16] = test system: Rattus norvegicus; assay: Antiobesity activity in diet-induced obese Wistar rat assessed as reduction in food intake at 0.1 mg/kg, ip measured after 1 to 6 hrs relative to vehicle-treated control; type: functional, organism-based; parameters: dose 0.1 mg/kg
Outline: as §2

[17] = test system: Rattus norvegicus; assay: Antiobesity activity in diet-induced obese Wistar rat assessed as water intake at 1 mg/kg, ip measured after upto 6 hrs relative to vehicle-treated control; type: functional, organism-based; parameters: dose 1 mg/kg
Outline: as §2

[18] = test system: Rattus norvegicus; assay: Antiobesity activity in diet-induced obese Wistar rat assessed as water intake at 10 mg/kg, ip measured upto 6 hrs relative to vehicle-treated control; type: functional, organism-based; parameters: dose 10 mg/kg
Outline: as §2

[19] = test system: Rattus norvegicus; assay: Antiobesity activity in diet-induced obese Wistar rat assessed as water intake at 0.1 mg/kg, ip measured upto 6 hrs relative to vehicle-treated control; type: functional, organism-based; parameters: dose 0.1 mg/kg
Outline: as §2

[20] = test system: Rattus norvegicus; assay: Antiobesity activity in diet-induced obese Wistar rat assessed as reduction in food intake at 1 mg/kg, ip measured after 24 hrs relative to vehicle-treated control; type: functional, organism-based; parameters: dose 1 mg/kg
Outline: as §2

[21] = test system: Rattus norvegicus; assay: Antiobesity activity in diet-induced obese Wistar rat assessed as reduction in food intake at 10 mg/kg, ip measured after 24 hrs relative to vehicle-treated control; type: functional, organism-based; parameters: dose 10 mg/kg
Outline: as §2

[22] = test system: Rattus norvegicus; assay: Antiobesity activity in diet-induced obese Wistar rat assessed as water intake at 1 mg/kg, ip measured after 24 hrs relative to vehicle-treated control; type: functional, organism-based; parameters: dose 1 mg/kg
Outline: as §2

[23] = test system: Rattus norvegicus; assay: Antiobesity activity in diet-induced obese Wistar rat assessed as water intake at 10 mg/kg, ip measured after 24 hrs relative to vehicle-treated control; type: functional, organism-based; parameters: dose 10 mg/kg
Outline: as §2

[24] = test system: Rattus norvegicus; assay: Antiobesity activity in diet-induced obese Wistar rat assessed as water intake at 0.1 mg/kg, ip measured after 24 hrs relative to vehicle-treated control; type: functional, organism-based; parameters: dose 0.1 mg/kg
Outline: as §2

[25] = test system: Rattus norvegicus; assay: Antiobesity activity in diet-induced obese Wistar rat assessed as water intake at 3 mg/kg, ip measured after 24 hrs relative to vehicle-treated control; type: functional, organism-based; parameters: dose 3 mg/kg
Outline: as §2

[26] = test system: Rattus norvegicus; assay: Antiobesity activity in diet-induced obese Wistar rat assessed as reduction in food intake at 3 mg/kg, ip measured after 1 to 6 hrs relative to vehicle-treated control; type: functional; parameters: scale not given: the % may be the effect or the level left; conditions: route intraperitoneal
Outline: as §2

[27] = test system: Rattus norvegicus; assay: Antiobesity activity in diet-induced obese Wistar rat assessed as water intake at 3 mg/kg, ip measured upto 6 hrs relative to vehicle-treated control; type: functional, organism-based; parameters: dose 3 mg/kg
Outline: as §2

[28] = test system: Rattus norvegicus; assay: Antiobesity activity in diet-induced obese Wistar rat assessed as reduction in food intake at 3 mg/kg, ip measured after 24 hrs relative to vehicle-treated control; type: functional, organism-based; parameters: dose 3 mg/kg
Outline: as §2

Chain of Cannabinoid receptor 2 (P34972 whole entry): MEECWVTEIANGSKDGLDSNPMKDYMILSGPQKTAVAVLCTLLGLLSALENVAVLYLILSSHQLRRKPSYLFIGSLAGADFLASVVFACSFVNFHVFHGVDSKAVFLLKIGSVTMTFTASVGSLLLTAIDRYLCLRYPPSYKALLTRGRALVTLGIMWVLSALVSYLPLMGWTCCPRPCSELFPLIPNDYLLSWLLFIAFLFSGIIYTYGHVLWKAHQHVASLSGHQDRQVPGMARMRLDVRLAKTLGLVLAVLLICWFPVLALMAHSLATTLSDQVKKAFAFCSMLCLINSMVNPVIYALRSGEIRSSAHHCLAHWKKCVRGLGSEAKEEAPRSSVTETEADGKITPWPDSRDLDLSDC
Chain of Cannabinoid receptor 1 (P21554 whole entry): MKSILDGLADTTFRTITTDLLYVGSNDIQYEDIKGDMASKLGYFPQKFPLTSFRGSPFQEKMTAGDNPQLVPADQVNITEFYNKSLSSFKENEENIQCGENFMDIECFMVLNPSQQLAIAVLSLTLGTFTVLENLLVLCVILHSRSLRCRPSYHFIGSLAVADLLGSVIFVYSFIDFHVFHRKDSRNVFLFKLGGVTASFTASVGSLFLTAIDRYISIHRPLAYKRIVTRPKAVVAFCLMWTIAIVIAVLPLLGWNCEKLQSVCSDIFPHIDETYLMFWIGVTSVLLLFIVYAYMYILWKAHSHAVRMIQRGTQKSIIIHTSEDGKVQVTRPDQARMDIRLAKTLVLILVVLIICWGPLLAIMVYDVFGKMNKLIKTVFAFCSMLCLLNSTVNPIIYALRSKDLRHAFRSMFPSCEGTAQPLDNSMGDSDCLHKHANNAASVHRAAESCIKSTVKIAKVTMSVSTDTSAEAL

`CCCNC(=O)c1nn(-c2ccc(Cl)cc2Cl)c(-n2cccc2)c1C` showed a Ki [1] of 550 nM and a Ki [2] of 1500 nM.
Compound `Cc1c(C(=O)NC(C)C)nn(-c2ccc(Cl)cc2Cl)c1-n1cccc1` has a Ki [1] of 519 nM and a Ki [2] of 1130 nM.
Compound `Cc1c(C(=O)NC(C)(C)C)nn(-c2ccc(Cl)cc2Cl)c1-n1cccc1` has a Ki [1] of 89.5 nM and a Ki [2] of 14.6 nM.
In the case of `Cc1c(C(=O)NC(C)(C)C)nn(-c2ccc(Cl)cc2Cl)c1-n1c(C)ccc1C`, the Ki [1] is reported as 151 nM and the Ki [2] is reported as 20.2 nM.
In the case of `CCCCNC(=O)c1nn(-c2ccc(Cl)cc2Cl)c(-n2cccc2)c1C`, the Ki [1] is reported as 273 nM and the Ki [2] is reported as 796 nM.
`Cc1c(C(=O)NCCCCCO)nn(-c2ccc(Cl)cc2Cl)c1-n1c(C)ccc1C` showed a Ki [1] of 372 nM and a Ki [2] of 3200 nM.
Compound `Cc1c(C(=O)NC(C)C)nn(-c2ccc(Cl)cc2Cl)c1-n1c(C)ccc1C` has a Ki [1] of 234 nM and a Ki [2] of 1800 nM.
`CCCCCCCNC(=O)c1nn(-c2ccc(Cl)cc2Cl)c(-n2c(C)ccc2C)c1C` showed a Ki [1] of 97.2 nM and a Ki [2] of 205 nM.
For `CCCCNC(=O)c1nn(-c2ccc(Cl)cc2Cl)c(-n2c(C)ccc2C)c1C`, the Ki [1] was 123 nM and the Ki [2] was 460 nM.
Work on `CCCNC(=O)c1nn(-c2ccc(Cl)cc2Cl)c(-n2c(C)ccc2C)c1C` yielded a Ki [1] of 290 nM and a Ki [2] of 1950 nM.
Work on `CCCCCCNC(=O)c1nn(-c2ccc(Cl)cc2Cl)c(-n2cccc2)c1C` yielded a Ki [1] of 124 nM, a Ki [2] of 383 nM and a Cmax [3] of 170 ng/mL. For the same compound, the Tmax [4] was 0.5 h, the half-life [5] was 13.9 h and the MRT [6] was 14.8 h. For the same compound, the AUC(0-t) [7] was 340 ng·h/mL, the Cmax [8] was 110 ng/mL and the Tmax [9] was 0.5 h. For the same compound, the half-life [10] was 14.4 h, the MRT [11] was 14.3 h and the AUC [12] was 330 ng·h/mL. The Activity [13] was 97%, the Activity [14] was 10% and the Activity [15] was 25%. The Activity [16] was “inactive”, the Activity [17] was “inactive” and the Activity [18] was “inactive”. The Activity [19] was “inactive”, the Activity [20] was “inactive” and the Activity [21] was “inactive”. For the same compound, the Activity [22] was “inactive”, the Activity [23] was “inactive” and the Activity [24] was “inactive”. For the same compound, the Activity [25] was “inactive”.
With `CCCCCCNC(=O)c1nn(-c2ccc(F)cc2F)c(-n2c(C)ccc2C)c1C` the Ki [1] was 311 nM and the Ki [2] was 487 nM.
With `Cc1c(C(=O)NCCC(C)(C)C)nn(-c2ccc(Cl)cc2Cl)c1-n1c(C)ccc1C` the Ki [1] was 37.5 nM, the Ki [2] was 134 nM and the Activity [15] was 30%. The Activity [26] was 10%, the Activity [18] was “inactive” and the Activity [27] was “inactive”. The Activity [21] was “Active”, the Activity [28] was “Active” and the Activity [22] was “inactive”. The Activity [23] was “inactive”, the Activity [24] was “inactive” and the Activity [25] was “inactive”.
Compound `CCC(C)(C)NC(=O)c1nn(-c2ccc(Cl)cc2Cl)c(-n2c(C)ccc2C)c1C` has a Ki [1] of 193 nM and a Ki [2] of 121 nM.
Work on `Cc1c(C(=O)NCCC(C)(C)C)nn(-c2ccc(Cl)cc2Cl)c1-n1cccc1` yielded a Ki [1] of 45.6 nM and a Ki [2] of 52.4 nM.
With `Cc1c(C(=O)NCCCCCO)nn(-c2ccc(Cl)cc2Cl)c1-n1cccc1` the Ki [1] was 534 nM and the Ki [2] was 2340 nM.
In the case of `CCCCCCCNC(=O)c1nn(-c2ccc(Cl)cc2Cl)c(-n2cccc2)c1C`, the Ki [1] is reported as 211 nM and the Ki [2] is reported as 255 nM.
For `CCCCCCC(C)NC(=O)c1nn(-c2ccc(Cl)cc2Cl)c(-n2cccc2)c1C` (stereo unspecified), the Ki [1] was 157 nM and the Ki [2] was 237 nM.
`Cc1c(C(=O)NCCC(C)(C)C)nn(-c2ccc(F)cc2F)c1-n1c(C)ccc1C` showed a Ki [1] of 90.7 nM and a Ki [2] of 163 nM.
In the case of `CCCCCNC(=O)c1nn(-c2ccc(Cl)cc2Cl)c(-n2c(C)ccc2C)c1C`, the Ki [1] is reported as 182 nM and the Ki [2] is reported as 495 nM.
Work on `CCCCCCC(C)NC(=O)c1nn(-c2ccc(Cl)cc2Cl)c(-n2c(C)ccc2C)c1C` (stereo unspecified) yielded a Ki [1] of 105 nM and a Ki [2] of 136 nM.
With `CCCCCCCNC(=O)c1nn(-c2ccc(F)cc2F)c(-n2c(C)ccc2C)c1C` the Ki [1] was 368 nM and the Ki [2] was 365 nM.
For `CCCCCNC(=O)c1nn(-c2ccc(Cl)cc2Cl)c(-n2cccc2)c1C`, the Ki [1] was 81 nM and the Ki [2] was 206 nM.
`CCC(C)(C)NC(=O)c1nn(-c2ccc(Cl)cc2Cl)c(-n2cccc2)c1C` gave a Ki [1] of 47.6 nM and a Ki [2] of 5.7 nM.

From ChEMBL document CHEMBL1629497, “Synthesis and biological evaluation of new N-alkyl 1-aryl-5-(1H-pyrrol-1-yl)-1H-pyrazole-3-carboxamides as cannabinoid receptor ligands” (Eur J Med Chem, 2010)
